From publication PMC3711763 (The Journal of neuroscience : the official journal of the …, 2013)
Like-named read-outs stand apart in the source and are kept apart here.

Columns and labels:
[1] = test system: impulsive action in the 5-CSRT task; settings: cited from earlier work
male Sprague Dawley rats [2] = test: spontaneous locomotor activity; format: in vivo, rat; settings: i.p.
male Sprague Dawley rats [3] = test: 1-choice serial reaction time; format: in vivo, rat; settings: i.p.; for % Accuracy / % Omissions / Latency to start / Response latency / Time to finish: mean ± SEM; for number of reinforcers earned (combination study) / premature responses (combination study): alone or combined
How it was run: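 Male Sprague Dawley rats (225–325 g) were housed two per cage and food-restricted to 90% of free-feeding weight. They were trained until stable: >80% accuracy and <20% omissions for five consecutive sessions at the final stage (0.5 s stimulus, 5 s limited hold, 5 s ITI), with <15% variability. Test compound or saline vehicle was given i.p. 15 min pre-session. Data were analysed by one-way repeated-measures ANOVA with Dunnett's test versus saline.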

5-HT2AR = 5-HT2AR (Homo sapiens, UniProt P28223); test: intracellular calcium release in 5-HT2AR–CHO cells; format: cell-based; settings: for Cai2+ release, peptide alone, in 5-HT2AR–CHO cells: 15 min, peptide alone (data not shown); for effect on 5-HT-mediated Cai2+ release in 5-HT2AR–CHO cells: 15 min preincubation, 10 nM 5-HT
Chain of 5-HT2AR (P28223 whole entry): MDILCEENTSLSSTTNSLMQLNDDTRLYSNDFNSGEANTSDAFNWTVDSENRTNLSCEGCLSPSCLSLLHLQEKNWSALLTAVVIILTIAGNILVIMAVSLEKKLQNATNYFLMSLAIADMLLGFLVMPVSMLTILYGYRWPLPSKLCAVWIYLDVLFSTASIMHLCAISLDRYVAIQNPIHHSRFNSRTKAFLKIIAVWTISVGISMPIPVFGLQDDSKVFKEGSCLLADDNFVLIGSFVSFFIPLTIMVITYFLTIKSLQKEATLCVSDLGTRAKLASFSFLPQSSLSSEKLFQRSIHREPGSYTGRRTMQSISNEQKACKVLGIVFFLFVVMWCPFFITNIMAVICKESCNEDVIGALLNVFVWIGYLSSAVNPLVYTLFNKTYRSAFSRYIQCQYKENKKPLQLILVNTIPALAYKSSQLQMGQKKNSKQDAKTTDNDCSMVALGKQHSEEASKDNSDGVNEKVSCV

circular dichroism = format: physicochemical; settings: in water; 3L4F 300 μM, 3L4F-F1 100 and 300 μM; three independent trials
5-HT2CR = settings: for Cai2+ release, peptide alone (unstimulated): no agonist, fluorescence; for effect on 5-HT-evoked Cai2+ release: ANOVA main effect
[4] = test system: 5-HT2CR and PTEN protein expression, 5-HT2CR–CHO cells; test: Western blot of protein expression in 5-HT2CR–CHO cells; format: cell-based, human 5-HT2CR; CHO cells; settings: 1 pM, 15 min preincubation
How it was run: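 Cells were rinsed in ice-cold Krebs' solution, pelleted, and homogenized in HEPES/EDTA/EGTA/DTT buffer containing protease and phosphatase inhibitors. The membrane pellet from differential centrifugation was resuspended in buffer with 400 mM NaCl and 0.5% NP-40. Protein was quantified by BCA, reduced and heated at 70°C for 20 min, run on 4–12% Bis-Tris SDS-PAGE and transferred to PVDF. Blots were probed with primary antibody overnight and secondary for 45 min, then read by infrared imaging.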

[5] = test system: 5-HT2CR–PTEN complex in VTA; test: co-IP of 5-HT2CR–PTEN complex in rat VTA after systemic administration; format: in vivo; settings: 10 μmol/kg, i.p., killed 5 min later, relative to vehicle (saline)
[6] = TAT–3L4F 0.1 μmol/kg, WAY163909 1 mg/kg, alone or combined
[7] = TAT–3L4F 0.1 μmol/kg, WAY163909 1 mg/kg, alone or combined, p < 0.05
[8] = 0.5 and 1 mg/kg, versus saline, p < 0.05
[9] = TAT–3L4F 0.3 μmol/kg, WAY163909 0.1 mg/kg, versus saline
[10] = WAY163909 0.1 mg/kg, combination study
[11] = 15 min preincubation, Calcium 4 dye
[12] = 15 min preincubation, 1 nM 5-HT
[13] = 1 μmol/kg, versus saline, p < 0.05
[14] = TAT–3L4F 0.3 μmol/kg, combination study

Cc1cc2c(cc1Cl)N(C(=O)Nc1ccc(Oc3cccnc3C)nc1)CC2.Cl.Cl [SB242084, 6-chloro-5-methyl-1-((2-(2-methylpyrid-3-yloxy)pyrid-5-yl)carbamoyl)indoline dihydrochloride]
impulsive action by premature responses in the 5-CSRT task ([1]; ref Winstanley et al., 2004b, Fletcher et al., 2007): increase impulsive action

c1cc2c3c(c1)[C@H]1CCC[C@H]1N3CCNC2 [WAY163909, (7bR, 10aR)-1,2,3,4,8,9,10,10a-octa-hydro-7bH-cyclopenta-(b)(1,4)diazepino (6,7,1hi)indole]
total vertical activity, 70 min (combination study) (male Sprague Dawley rats [2]; [6]): No main effect of treatment was observed for vertical activity | vertical activity, 5-min bins (combination study) (male Sprague Dawley rats [2]; [6]): No main effect of treatment | central ambulation, 5-min bins (combination study) (male Sprague Dawley rats [2]; [7]): significantly reduced central ambulation versus saline at 10 min | peripheral ambulation, 5-min bins (combination study) (male Sprague Dawley rats [2]; [7]): significantly reduced peripheral ambulation versus saline at 5 and 10 min | total central ambulation, 70 min (combination study) (male Sprague Dawley rats [2]; [7]): but not either ligand alone | total horizontal ambulation, 70 min (combination study) (male Sprague Dawley rats [2]; TAT–3L4F 0.1 μmol/kg, WAY163909 1 mg/kg, alone or combined, versus saline): neither ligands tested alone at chosen doses altered total horizontal ambulation | % Accuracy (male Sprague Dawley rats [3]; 0.05 mg/kg): 100.52 ± 0.4% | % Omissions (male Sprague Dawley rats [3]; 0.05 mg/kg): 6.23 ± 1.1% | Latency to start (male Sprague Dawley rats [3]; 0.05 mg/kg): 0.69 ± 0.2 s | Response latency (male Sprague Dawley rats [3]; 0.05 mg/kg): 2.75 ± 0.4 s | Time to finish (male Sprague Dawley rats [3]; 0.05 mg/kg): 933.62 ± 29.4 s | % Accuracy (male Sprague Dawley rats [3]; 0.1 mg/kg, dose-response study): 100.72 ± 0.5% | % Omissions (male Sprague Dawley rats [3]; 0.1 mg/kg, dose-response study): 5.40 ± 0.9% | Latency to start (male Sprague Dawley rats [3]; 0.1 mg/kg, dose-response study): 1.13 ± 0.2 s | Response latency (male Sprague Dawley rats [3]; 0.1 mg/kg, dose-response study): 2.57 ± 0.2 s | Time to finish (male Sprague Dawley rats [3]; 0.1 mg/kg, dose-response study): 923.55 ± 16.5 s | % Accuracy (male Sprague Dawley rats [3]; 0.2 mg/kg): 100.15 ± 0.7% | % Omissions (male Sprague Dawley rats [3]; 0.2 mg/kg): 6.26 ± 1.6% | Latency to start (male Sprague Dawley rats [3]; 0.2 mg/kg): 0.85 ± 0.2 s | Response latency (male Sprague Dawley rats [3]; 0.2 mg/kg): 2.84 ± 0.4 s | Time to finish (male Sprague Dawley rats [3]; 0.2 mg/kg): 941.12 ± 34.9 s | % Accuracy (male Sprague Dawley rats [3]; 0.5 mg/kg): 100.61 ± 0.4% | % Omissions (male Sprague Dawley rats [3]; 0.5 mg/kg): 5.85 ± 0.9% | Latency to start (male Sprague Dawley rats [3]; 0.5 mg/kg): 0.62 ± 0.1 s | Response latency (male Sprague Dawley rats [3]; 0.5 mg/kg): 2.54 ± 0.2 s | Time to finish (male Sprague Dawley rats [3]; 0.5 mg/kg): 926.23 ± 17.3 s | % Accuracy (male Sprague Dawley rats [3]; 1 mg/kg): 101.48 ± 0.6% | % Omissions (male Sprague Dawley rats [3]; 1 mg/kg): 8.94 ± 0.7% | Latency to start (male Sprague Dawley rats [3]; 1 mg/kg): 1.11 ± 0.2 s | Response latency (male Sprague Dawley rats [3]; 1 mg/kg): 3.06 ± 0.4 s | Time to finish (male Sprague Dawley rats [3]; 1 mg/kg): 981.14 ± 33.7 s | number of reinforcers earned (male Sprague Dawley rats [3]; [8]): increased the number of reinforcers earned versus saline | premature responses (male Sprague Dawley rats [3]; [8]): decreased premature responses versus saline | number of reinforcers earned (combination study) (male Sprague Dawley rats [3]; [9]): Neither 0.3 μmol/kg TAT–3L4F nor 0.1 mg/kg WAY163909 alone altered the number of reinforcers earned versus saline | premature responses (combination study) (male Sprague Dawley rats [3]; [9]): Neither 0.3 μmol/kg TAT–3L4F nor 0.1 mg/kg WAY163909 alone altered premature responses | % Accuracy (male Sprague Dawley rats [3]; [10]): 100.21 ± 0.8% | % Omissions (male Sprague Dawley rats [3]; [10]): 5.45 ± 1.0% | Latency to start (male Sprague Dawley rats [3]; [10]): 1.11 ± 0.3 s | Response latency (male Sprague Dawley rats [3]; [10]): 2.83 ± 0.5 s | Time to finish (male Sprague Dawley rats [3]; [10]): 948.78 ± 37.7 s | additional measures of task performance (male Sprague Dawley rats [3]; accuracy, motivation, motility indices): did not alter additional measures of task performance, including accuracy, motivation, or motility indices | impulsive action by premature responses in the 5-CSRT task ([1]; ref Navarra et al., 2008): potently suppress

Ac-PNQDQNAR-NH2 [3L4F-F1]
Cai2+ release, peptide alone, in 5-HT2AR–CHO cells (5-HT2AR): did not induce Cai2+ release | effect on 5-HT-mediated Cai2+ release in 5-HT2AR–CHO cells (5-HT2AR): did not induce Cai2+ release or alter Cai2+ release evoked by 10 nM 5-HT | CD signal at 222 nm (circular dichroism): shallow inflection point at 222 nm | α-helix content by CD (circular dichroism): 10–30% | Cai2+ release, peptide alone (unstimulated) (5-HT2CR; [11]): did not induce Cai2+ release | concentrations that significantly increased Cai2+ release versus 1 nM 5-HT (5-HT2CR; 15 min preincubation, 1 nM 5-HT, Calcium 4 dye, FlexStation3, p < 0.05): 10 ^−13 to 10 ^−9 M

Ac-PNQDQNARRRKKKERR-NH2 [3L4F]
membrane protein expression levels of 5-HT2CR or PTEN [4]: unchanged | Cai2+ release, peptide alone, in 5-HT2AR–CHO cells (5-HT2AR): nor did it alter Cai2+ release when tested alone | effect on 5-HT-mediated Cai2+ release in 5-HT2AR–CHO cells (5-HT2AR): did not potentiate 5-HT-mediated (10 nM) Cai2+ release | CD signal at 222 nm (circular dichroism): clear inflection point at 222 nm | α-helix content by CD (circular dichroism): < 50% | cellular entry without TAT conjugation (5-HT2CR): TAT conjugation is not necessary for cellular entry | Emax of 5-HT-evoked Cai2+ release in presence of peptide (5-HT2CR; 1 pM peptide, 15 min, 5-HT concentration response, p < 0.05): 120.7 % of maximal response for 5-HT | Cai2+ release, peptide alone (unstimulated) (5-HT2CR; [11]): did not alter unstimulated Cai2+ release

Ac-QNARRRKK-NH2 [3L4F-F2]
Cai2+ release, peptide alone, in 5-HT2AR–CHO cells (5-HT2AR): did not induce Cai2+ release | effect on 5-HT-mediated Cai2+ release in 5-HT2AR–CHO cells (5-HT2AR): did not induce Cai2+ release or alter Cai2+ release evoked by 10 nM 5-HT | Cai2+ release, peptide alone (unstimulated) (5-HT2CR; [11]): did not induce Cai2+ release | effect on 5-HT-evoked Cai2+ release (5-HT2CR; [12]): No main effect

Ac-RRKKKERR-NH2 [3L4F-F3]
Cai2+ release, peptide alone, in 5-HT2AR–CHO cells (5-HT2AR): did not induce Cai2+ release | effect on 5-HT-mediated Cai2+ release in 5-HT2AR–CHO cells (5-HT2AR): did not induce Cai2+ release or alter Cai2+ release evoked by 10 nM 5-HT | Cai2+ release, peptide alone (unstimulated) (5-HT2CR; [11]): did not induce Cai2+ release | effect on 5-HT-evoked Cai2+ release (5-HT2CR; [12]): No main effect

Ac-YGRKKRRQRRRPNPDQKPRRKKKEKR-NH2 [rat TAT–3L4F]
intensity of PTEN immunoreactive band after IP for 5-HT2CR, VTA [5]: attenuated relative to vehicle (saline) treatment | effect across multiple activity measures (male Sprague Dawley rats [2]; 0.1 μmol/kg, alone): ineffective across multiple activity measures | horizontal ambulation, 5-min bins (male Sprague Dawley rats [2]; 1 μmol/kg, 15 min before test, versus saline, p < 0.05): significantly reduced horizontal ambulation versus saline at 5, 10, and 15 min | total horizontal ambulation, 70 min (male Sprague Dawley rats [2]; [13]): significantly reduced total horizontal ambulation versus saline | total peripheral ambulation, 70 min (male Sprague Dawley rats [2]; [13]): significantly reduced peripheral ambulation versus saline | central ambulation, 5-min bins (male Sprague Dawley rats [2]; 0.1 or 1 μmol/kg): No main effect of treatment | vertical activity, 5-min bins (male Sprague Dawley rats [2]; 0.1 or 1 μmol/kg): No main effect of treatment | total vertical activity, 70 min (combination study) (male Sprague Dawley rats [2]; [6]): No main effect of treatment was observed for vertical activity | vertical activity, 5-min bins (combination study) (male Sprague Dawley rats [2]; [6]): No main effect of treatment | total central ambulation, 70 min (combination study) (male Sprague Dawley rats [2]; [7]): but not either ligand alone | number of reinforcers earned (combination study) (male Sprague Dawley rats [3]; [9]): Neither 0.3 μmol/kg TAT–3L4F nor 0.1 mg/kg WAY163909 alone altered the number of reinforcers earned versus saline | premature responses (combination study) (male Sprague Dawley rats [3]; [9]): Neither 0.3 μmol/kg TAT–3L4F nor 0.1 mg/kg WAY163909 alone altered premature responses | % Accuracy (male Sprague Dawley rats [3]; [14]): 98.69 ± 0.6% | % Omissions (male Sprague Dawley rats [3]; [14]): 4.77 ± 1.0% | Latency to start (male Sprague Dawley rats [3]; [14]): 1.00 ± 0.6 s | Response latency (male Sprague Dawley rats [3]; [14]): 2.19 ± 0.2 s | Time to finish (male Sprague Dawley rats [3]; [14]): 875.10 ± 15.3 s
